Measured values taken from PMC4564109 (Journal of biomolecular screening, 2014).
Where two headings read alike, the source gives them in different places.

Key:
[1] = target: T1, recombinant human DNase I (Homo sapiens, UniProt P24855); experiment: High-throughput DNase I screening assay; type: biochemical; details: for Type of inhibition according to Lineweaver–Burk plots: DNase I
T1 sequence (P24855 23-282): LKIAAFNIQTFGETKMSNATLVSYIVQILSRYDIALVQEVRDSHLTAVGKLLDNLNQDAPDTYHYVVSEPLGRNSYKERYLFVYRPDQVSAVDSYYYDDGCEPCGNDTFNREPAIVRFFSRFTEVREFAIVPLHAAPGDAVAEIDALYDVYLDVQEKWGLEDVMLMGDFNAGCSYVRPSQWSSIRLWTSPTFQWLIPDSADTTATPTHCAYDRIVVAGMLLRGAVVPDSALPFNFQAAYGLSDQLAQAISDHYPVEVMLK

[2] = target: T2, DNase II (Sus scrofa, UniProt O62855); experiment: HTS fluorescent probe assay with DNase II; type: biochemical; details: DNase II 3.32 nM, pH 5.0; compared with DNase I
T2 sequence (O62855 22-364): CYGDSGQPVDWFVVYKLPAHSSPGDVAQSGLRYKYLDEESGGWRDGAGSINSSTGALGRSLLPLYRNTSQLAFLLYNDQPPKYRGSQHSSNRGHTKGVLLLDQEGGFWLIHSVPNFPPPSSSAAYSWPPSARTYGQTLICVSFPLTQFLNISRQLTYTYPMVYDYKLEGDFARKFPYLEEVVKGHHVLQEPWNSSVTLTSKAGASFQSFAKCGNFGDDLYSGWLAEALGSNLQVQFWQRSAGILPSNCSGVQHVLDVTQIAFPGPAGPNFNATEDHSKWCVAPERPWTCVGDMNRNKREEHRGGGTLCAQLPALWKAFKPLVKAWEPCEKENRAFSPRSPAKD

[3] = target: T3, recombinant murine EndoG (Mus musculus, UniProt O08600); experiment: HTS fluorescent probe assay with EndoG; type: biochemical; details: EndoG 0.14 μM; compared with DNase I
T3 sequence (O08600 45-294): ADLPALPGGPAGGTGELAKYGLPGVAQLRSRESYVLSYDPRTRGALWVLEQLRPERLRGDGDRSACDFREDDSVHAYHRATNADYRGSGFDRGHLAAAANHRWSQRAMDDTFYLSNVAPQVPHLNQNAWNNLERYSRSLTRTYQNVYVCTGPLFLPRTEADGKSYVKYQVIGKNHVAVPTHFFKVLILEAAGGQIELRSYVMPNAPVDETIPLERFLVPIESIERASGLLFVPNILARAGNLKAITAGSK
Procedure, shortened: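 Fluorescence was read kinetically at 37 °C, and mean velocity (mRFU/min) was taken over 20 min after background subtraction. Activity was expressed as a percentage of the DMSO control.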

[4] = target: micrococcal nuclease (Staphylococcus aureus, UniProt P00644); experiment: Plasmid incision assay; type: biochemical, bacterial; details: 10 μM
Procedure, shortened: (§1)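 Plasmid incision: 1 μg pECFP plasmid in 2 mM CaCl₂, 5 mM MgCl₂, 10 mM Tris-HCl pH 7.4, 0.5 mM DTT, test compound in DMSO (1% final), nuclease added, 1 h at 37 °C. The reaction was stopped with SDS/EDTA and run on a 1% agarose TAE gel at 7 V/cm for 35 min. Ethidium bromide-stained supercoiled band was quantified densitometrically.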

[5] = target: Benzonase (Serratia marcescens, UniProt P13717); experiment: Plasmid incision assay; type: biochemical, bacterial; details: 10 μM
Procedure, shortened: as §1

[6] = target: T4, RNase A (Bos taurus, UniProt P61823); experiment: Ribonuclease A Detection kit; type: biochemical; details: 1 μM and 100 μM
T4 sequence (P61823 27-150): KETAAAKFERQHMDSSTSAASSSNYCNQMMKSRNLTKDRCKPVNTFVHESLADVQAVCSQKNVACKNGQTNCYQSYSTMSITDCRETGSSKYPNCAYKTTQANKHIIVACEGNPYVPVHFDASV

[7] = system: protease; experiment: Protease Fluorescent Detection kit; type: biochemical; details: 1 μM and 100 μM
[8] = system: SOD; experiment: SOD Determination kit; type: biochemical; details: 1 μM and 100 μM
[9] = system: NRK-52E cells; experiment: Cell death assay; type: cell-based, rat; details: for Protection against cisplatin-induced cell death (LDH release): cisplatin 60 μM, 24 h; for Cytotoxicity of the inhibitor: highest concentration tested
Procedure, shortened: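 NRK-52E rat tubular epithelial cells were grown in DMEM with 5% FBS at 37 °C, 5% CO₂, and used within 1 d after confluence. Cells were seeded at 8000–10,000 per well, grown 24 h, then pre-incubated 2 h with serial dilutions of test compound. Cisplatin 60 μM was added, and LDH release was measured after 24 h with a CytoTox96 kit. Mean ± SD, n = 4.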

[10] = system: NRK-52E cells; experiment: TUNEL assay of cisplatin-induced DNA fragmentation; type: cell-based, rat; details: inhibitor 100 μM, 24 h cisplatin 60 μM
Procedure, shortened: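 Cells were exposed to cisplatin for 24 h in the presence of test compound at 100 μM, fixed in 5% formalin, TUNEL-stained with an in situ cell death detection kit, and counterstained with DAPI. Green-channel mean optical density for TUNEL-positive DNA damage was recorded over 10 independent fields per subset. Mean ± SD, n = 4.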

[11] = system: EndoG; experiment: EndoG protein expression by quantitative immunohistochemistry; type: cell-based, rat; details: NRK-52E cells, cisplatin 60 μM
Procedure, shortened: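 NRK-52E cells were fixed in 5% formalin and stained with rabbit anti-EndoG (1:200 in 0.5% BSA, 0.05% Tween-20, PBS), then AlexaFluor 647 anti-rabbit IgG (1:400), with DAPI counterstain. The control omitted the primary antibody. Red-channel mean optical density was recorded over 10 independent fields per subset. Mean ± SD, n = 4.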

[12] = Solubility in water; type: physicochemical
[13] = system: LDH; details: 1 μM and 100 μM
[14] = system: EndoG; experiment: EndoG mRNA expression by real-time RT-PCR; type: cell-based, rat; details: NRK-52E cells, cisplatin
[15] = read-out: IC50 against DNase I, DNase I 1.72 nM, 37 °C, HTS assay

Sequence of Benzonase (P13717 22-266): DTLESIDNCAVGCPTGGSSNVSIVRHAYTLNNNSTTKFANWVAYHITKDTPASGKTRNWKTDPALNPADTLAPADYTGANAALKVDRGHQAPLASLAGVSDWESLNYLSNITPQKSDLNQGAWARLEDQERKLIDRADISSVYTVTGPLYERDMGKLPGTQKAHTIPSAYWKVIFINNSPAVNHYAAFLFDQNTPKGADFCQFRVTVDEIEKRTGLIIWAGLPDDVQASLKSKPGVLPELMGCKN

Row | Compound | IC50 [1, 15] [µM] | Type of inhibition according to Lineweaver–Burk plots [1] | Suppression of DNase II activity [2] | Suppression of EndoG activity [3] | Inhibition of micrococcal nuclease (PIA) [4] | Inhibition of Benzonase (PIA) [5] | Inhibition of RNase A [6] | Inhibition of protease [7] | Inhibition of SOD [8] | Protection against cisplatin-induced cell death (LDH release) [9] | Cytotoxicity of the inhibitor [9] | Inhibition of cisplatin-induced DNA fragmentation (TUNEL) [10] | EndoG protein expression [11] | Solubility in water [12] | Inhibition of LDH [13] | EndoG mRNA expression [14] | IC50 [1] [µM]
1 | [Cl-].[Cl-].[Zn+2] [ZnCl2, reference compound] | 18 |  |  |  |  |  |  |  |  |  |  |  |  |  |  |  | 
2 | 1,3-phenylene-bis-aminoguanidine hydrochloride [IG-17] | 8.93 | competitive inhibitors | suppress the activity | suppress the activity | absence of inhibition | absence of inhibition | no inhibition activity was observed | no inhibition activity was observed | no inhibition activity was observed | some protection against cisplatin-induced cell death | significant cytotoxicity | marked inhibition | lower than the control level | unlimited solubility in water | no inhibition activity was observed |  | 
3 | 1,4-phenylene-bis-aminoguanidine hydrochloride [JR-132] | 2.73 | competitive inhibitors | suppress the activity | suppress the activity | absence of inhibition | absence of inhibition | no inhibition activity was observed | no inhibition activity was observed | no inhibition activity was observed | some protection against cisplatin-induced cell death | significant cytotoxicity | marked inhibition | significantly decreased | unlimited solubility in water | no inhibition activity was observed | significantly decreased | 
4 | O=C(O)CN(CCN(CC(=O)O)CC(=O)O)CC(=O)O [EDTA, ethylenediaminetetraacetic acid, reference compound] |  |  |  |  |  |  |  |  |  |  |  |  |  |  |  |  | 190
